Data: ChEMBL document CHEMBL4622938, “Discovery of phenanthridine analogues as novel chemical probes disrupting the binding of DNA to ΔFosB homodimers and ΔFosB/JunD heterodimers” (Bioorg Med Chem Lett, 2020)

Key:
[1] = biological target: T1, Protein FosB (Homo sapiens, UniProt P53539); experiment: (§1) Inhibition of recombinant Hi6-tagged deltaFOSB (unknown origin) expressed in insect cells interaction with TAMRA labeled 5'-GTCGGTGACTCAAAACA-3' AP1 oligonucleotide measured after 15 mins by fluorescence polarization assay
T1 sequence (P53539 whole entry): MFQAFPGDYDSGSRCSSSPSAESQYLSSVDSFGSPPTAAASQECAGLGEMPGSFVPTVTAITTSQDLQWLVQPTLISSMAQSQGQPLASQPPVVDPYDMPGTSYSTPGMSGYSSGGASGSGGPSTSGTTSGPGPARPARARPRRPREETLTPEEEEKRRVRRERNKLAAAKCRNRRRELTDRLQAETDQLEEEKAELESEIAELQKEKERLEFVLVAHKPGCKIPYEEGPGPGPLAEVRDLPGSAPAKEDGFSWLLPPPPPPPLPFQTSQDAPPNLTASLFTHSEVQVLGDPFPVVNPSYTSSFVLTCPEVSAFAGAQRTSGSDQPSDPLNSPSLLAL
Method in brief: (§2)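 ΔFosB homodimer, 320 nM (as monomers). Compound serially diluted, 10 concentrations over 0–200 μM in quadruplicate. Compound premixed 5 min with 25 nM TAMRA-cdk5 AP-1 19-mer duplex in 20 mM HEPES pH 7.5, 50 mM NaCl, then protein added for 15 min. FP read at ex 530/540, em 590 nm. Compound-plus-oligo wells without protein serve as the interference control. Four-parameter fit; IC50 is mean ± SD of two independent days.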

[2] = biological target: T2, Protein fosB/Transcription factor jun-D (Homo sapiens, UniProt P53539+P17535); experiment: (§3) Inhibition of recombinant Hi6-tagged deltaFOSB (unknown origin)/His6-tagged JUND (unknown origin) expressed in insect cells interaction with TAMRA labeled 5'-GTCGGTGACTCAAAACA-3' AP1 oligonucleotide measured after 15 mins by fluorescence polarization assay
T2 sequence (P53539 whole entry): T1 sequence (P53539 whole entry)
T2 sequence (P17535 whole entry): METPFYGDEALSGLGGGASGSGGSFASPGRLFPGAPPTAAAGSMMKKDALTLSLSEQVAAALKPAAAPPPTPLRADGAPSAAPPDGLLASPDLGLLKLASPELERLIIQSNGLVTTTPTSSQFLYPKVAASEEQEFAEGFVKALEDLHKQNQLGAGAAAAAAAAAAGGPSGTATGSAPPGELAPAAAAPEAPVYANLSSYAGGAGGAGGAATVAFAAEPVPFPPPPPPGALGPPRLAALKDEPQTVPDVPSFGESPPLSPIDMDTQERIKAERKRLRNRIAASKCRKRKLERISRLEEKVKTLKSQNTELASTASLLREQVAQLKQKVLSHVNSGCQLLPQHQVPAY
Method in brief: (§4)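 ΔFosB/JunD heterodimer, 280 nM (as monomers). Compound serially diluted, 10 concentrations over 0–200 μM in quadruplicate. Compound premixed 5 min with 25 nM TAMRA-cdk5 AP-1 19-mer duplex in 20 mM HEPES pH 7.5, 150 mM NaCl, then protein added for 15 min. FP read at ex 530/540, em 590 nm. Wells of compound with oligo and no protein check for DNA interference. IC50 from a four-parameter fit, mean ± SD of two independent days.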

[3] = biological target: T3, Protein fosB/Transcription factor jun-D (Homo sapiens, UniProt P17535+P53539); experiment: as §3; method in brief: as §4
T3 sequence (P53539 whole entry): T1 sequence (P53539 whole entry)
T3 sequence (P17535 whole entry): T2 sequence (P17535 whole entry)

[4] = biological target: T4, Protein FosB (Homo sapiens) (UniProt P53539); experiment: as §1; method in brief: as §2
T4 sequence (whole entry): T1 sequence (P53539 whole entry)

[5] = biological target: Protein fosB/Transcription factor jun-D (Homo sapiens) (UniProt P53539+P17535); experiment: as §3; method in brief: as §4

Structure (SMILES) | IC50 [1] | IC50 [2] | IC50 ([1]; read-out: IC50) [µM] | IC50 [3] [µM] | inhibition [4] | inhibition [5]
CCc1nc2c(OC)cccc2c2cc(OC)cc(OC)c12 | Not Active | Not Active |  |  |  | 
CCOC(=O)c1nc2c(C)cccc2c2c1CCC2 |  |  | > 100 | > 100 |  | 
COc1cccc2c1NC(CO)C1CC=CC21 (configuration not stated) |  |  | > 100 | > 100 |  | 
COc1cccc2c1NC(C(=O)O)C1CCCC21 (configuration not stated) |  |  | > 100 | > 100 |  | 
Cc1cccc2c3c(c(C(=O)O)nc12)CCC3 |  |  | > 100 | > 100 |  | 
COc1cccc2c1NC(C(=O)Nc1ccccc1)C1CC=CC21 (configuration not stated) |  |  | > 100 | > 100 |  | 
COc1cccc2c1NC(C(=O)O)C1CC=CC21 (configuration not stated) |  |  | 28.9 | 13.1 |  | 
Cc1cccc2c1NC(C(=O)O)C1CC=CC21 (configuration not stated) | Not Active | Not Active |  |  |  | 
CNC(=O)C1Nc2c(OC)cccc2C2C=CCC12 (configuration not stated) |  |  | > 100 | > 100 |  | 
CCOC(=O)C1Nc2c(OC)cccc2C2C=CCC12 (configuration not stated) |  |  | > 100 | > 100 |  | 
COc1cccc2c1N(C(C)=O)C(C(=O)O)C1CC=CC21 (configuration not stated) |  |  | > 100 | > 100 |  | 
COc1cc(OC)c2c(C(=O)O)nc3c(OC)cccc3c2c1 |  |  | > 100 | > 100 |  | 
COc1cc(OC)c2c(C3CCN(C(C)=O)CC3)nc3c(OC)cccc3c2c1 |  |  | > 100 | > 100 |  | 
COc1cc(OC)c2c(C3CCNCC3)nc3c(OC)cccc3c2c1 |  |  | 58 | 55.7 | Dose-dependent effect | Dose-dependent effect
COc1cc(OC)c2c(C3CCN(C(=O)OC(C)(C)C)CC3)nc3c(OC)cccc3c2c1 |  |  | > 100 | > 100 |  | 
